≈ marks a conversion by molar mass, not a printed value.
Experiments:
Staphylococcus aureus [1] = test: Antibacterial activity against Staphylococcus aureus ATCC 25923 after 16 hrs by broth microdilution method; assay type: functional; details: ATCC 25923, 16 h
Enterococcus faecalis [2] = test: Antibacterial activity against Enterococcus faecalis ATCC 29212 after 16 hrs by broth microdilution method; assay type: functional; details: ATCC 29212, 16 h
Escherichia coli [3] = test: Antibacterial activity against Escherichia coli ATCC 29425 after 16 hrs by broth microdilution method; assay type: functional; details: ATCC 29425, 16 h
Staphylococcus aureus [4] = test: Antibacterial activity against methicillin-susceptible Staphylococcus aureus after 16 hrs by broth microdilution method; assay type: functional
Outline: (§1)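 Clinical isolates, including strains resistant to common antimicrobials, tested by the standard broth dilution method. The read-out is the minimum inhibitory concentration in μg/mL. Each value is representative of three independent determinations.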

Staphylococcus aureus [5] = test: Antibacterial activity against methicillin-resistant Staphylococcus aureus after 16 hrs by broth microdilution method; assay type: functional; outline: as §1
Streptococcus pneumoniae [6] = test: Antibacterial activity against penicillin-susceptible Streptococcus pneumoniae after 16 hrs by broth microdilution method; assay type: functional
Streptococcus pneumoniae [7] = test: Antibacterial activity against penicillin-resistant Streptococcus pneumoniae after 16 hrs by broth microdilution method; assay type: functional; outline: as §1
Enterococcus faecalis [8] = test: Antibacterial activity against vancomycin-susceptible Enterococcus faecalis after 16 hrs by broth microdilution method; assay type: functional
Enterococcus faecalis [9] = test: Antibacterial activity against vancomycin-resistant Enterococcus faecalis after 16 hrs by broth microdilution method; assay type: functional; outline: as §1
Enterococcus faecium [10] = test: Antibacterial activity against vancomycin-susceptible Enterococcus faecium after 16 hrs by broth microdilution method; assay type: functional; outline: as §1
Enterococcus faecium [11] = test: Antibacterial activity against vancomycin-resistant Enterococcus faecium after 16 hrs by broth microdilution method; assay type: functional; outline: as §1
Escherichia coli [12] = test: Antibacterial activity against Escherichia coli clinical isolate after 16 hrs by 2-fold microdilution method; assay type: functional
HEK293 = test: Cytotoxicity against human HEK293 cells after 48 hrs by MTT assay; assay type: cell-based; details: HEK293, 48 h
Outline: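 Standard MTT assay in Human Embryonic Kidney 293 cells, with 64 μg/mL as the top concentration tested. IC50 came from three independent experiments.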

[13] = Cytotoxicity against human HEK293 cells at 64 ug/ml after 48 hrs by MTT assay; assay type: cell-based; details: read-out: INH
Outline: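 HEK293 cells were exposed to compound at 64 μg/mL and assessed by standard MTT. Inhibitory rate was recorded across three independent experiments.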

Compound | MIC (Staphylococcus aureus [1]) [µg/mL] | MIC (Enterococcus faecalis [2]) [µg/mL] | MIC (Escherichia coli [3]) [µg/mL] | other results
Clc1ccc(CNCCCNc2nc3ccccc3s2)c(Cl)c1 | 8 (≈ 21.8 µM) | 8 (≈ 21.8 µM) | > 64 | 
Clc1ccc(CNCCCNc2nc3ccccc3o2)cc1 | 16 (≈ 50.7 µM) | 16 (≈ 50.7 µM) | > 64 | 
COc1ccc2nc(NCCCNCc3ccc(Cl)c(Cl)c3)oc2c1 | 8 (≈ 21 µM) | 16 (≈ 42.1 µM) | 32 (≈ 84.1 µM) | 
c1ccc(CNCCCNc2nc3ccccc3s2)cc1 | > 64 | > 64 | > 64 | 
Cl.O=c1cc(NCCCNCc2ccc(Cl)c(Cl)c2)[nH]c2ccccc12 | 4 | 0.5 | > 64 | MIC (Staphylococcus aureus [4]): 2 µg/mL; MIC (Staphylococcus aureus [5]): 2 µg/mL; MIC (Streptococcus pneumoniae [6]): 4 µg/mL; MIC (Streptococcus pneumoniae [7]): 8 µg/mL; MIC (Enterococcus faecalis [8]): 1 µg/mL; MIC (Enterococcus faecalis [9]): 2 µg/mL; MIC (Enterococcus faecium [10]): 1 µg/mL; MIC (Enterococcus faecium [11]): 1 µg/mL; MIC (Escherichia coli [12]): > 64 µg/mL; IC50 (HEK293): > 64 µg/mL; cytotoxicity at 48 h, 64 ug/ml [13]: 15%
Clc1ccc2sc(NCCCNCc3ccc(Cl)c(Cl)c3)nc2c1 | 2 (≈ 4.99 µM) | 2 (≈ 4.99 µM) | 32 (≈ 79.8 µM) | 
Clc1ccc(CNCCCNc2nc3ccccc3o2)cc1Cl | 16 (≈ 45.7 µM) | 2 (≈ 5.71 µM) | 32 (≈ 91.4 µM) | 
Brc1cccc(CNCCNc2nc3ccccc3s2)c1 | 8 (≈ 22.1 µM) | 64 (≈ 177 µM) | 64 (≈ 177 µM) | 
Oc1ccc(CNCCCNc2nc3ccccc3o2)cc1 | 32 (≈ 108 µM) | 32 (≈ 108 µM) | > 64 | 
COc1ccc(CNCCNc2nc3ccccc3o2)cc1 | 64 (≈ 215 µM) | 64 (≈ 215 µM) | > 64 | 
Oc1ccc(CNCCCNc2nc3ccccc3s2)cc1 | 16 (≈ 51 µM) | 32 (≈ 102 µM) | > 64 | 
Clc1ccc(CNCCCNc2nc3ccccc3s2)cc1Cl | 4 (≈ 10.9 µM) | 16 (≈ 43.7 µM) | 32 (≈ 87.4 µM) | 
Oc1ccc(CNCCNc2nc3ccccc3o2)cc1 | 32 (≈ 113 µM) | 32 (≈ 113 µM) | > 64 | 
Fc1ccc2oc(NCCCNCc3ccc(Cl)c(Cl)c3)nc2c1 | 1 (≈ 2.72 µM) | 4 (≈ 10.9 µM) | 32 (≈ 86.9 µM) | 
CO/N=C(\C(=O)N[C@@H]1C(=O)N2C(C(=O)O)=C(COC(C)=O)CS[C@H]12)c1csc(N)n1 [CEFOTAXIME] |  |  |  | MIC (Staphylococcus aureus [4]): 1 µg/mL (≈ 2.2 µM); MIC (Staphylococcus aureus [5]): > 64 µg/mL; MIC (Streptococcus pneumoniae [6]): 1 µg/mL (≈ 2.2 µM); MIC (Streptococcus pneumoniae [7]): 64 µg/mL (≈ 141 µM); MIC (Enterococcus faecalis [8]): 1 µg/mL (≈ 2.2 µM); MIC (Enterococcus faecalis [9]): > 64 µg/mL; MIC (Enterococcus faecium [10]): 1 µg/mL (≈ 2.2 µM); MIC (Enterococcus faecium [11]): > 64 µg/mL; MIC (Escherichia coli [12]): 0.25 µg/mL (≈ 0.549 µM)
CC1(C)S[C@@H]2[C@H](NC(=O)[C@H](N)c3ccccc3)C(=O)N2[C@H]1C(=O)O [AMPICILLIN] |  |  |  | MIC (Staphylococcus aureus [4]): 0.0625 µg/mL (≈ 0.179 µM); MIC (Staphylococcus aureus [5]): > 64 µg/mL; MIC (Streptococcus pneumoniae [6]): 0.125 µg/mL (≈ 0.358 µM); MIC (Streptococcus pneumoniae [7]): > 64 µg/mL; MIC (Enterococcus faecalis [8]): 0.125 µg/mL (≈ 0.358 µM); MIC (Enterococcus faecalis [9]): > 64 µg/mL; MIC (Enterococcus faecium [10]): 0.25 µg/mL (≈ 0.715 µM); MIC (Enterococcus faecium [11]): > 64 µg/mL; MIC (Escherichia coli [12]): 0.25 µg/mL (≈ 0.715 µM)
Clc1ccc(CNCCNc2nc3ccccc3o2)cc1 | 8 (≈ 26.5 µM) | 32 (≈ 106 µM) | > 64 | 
COc1ccc(CNCCCNc2nc3ccccc3o2)cc1 | 32 (≈ 103 µM) | 32 (≈ 103 µM) | > 64 | 
Clc1ccc2nc(NCCCNCc3ccc(Cl)c(Cl)c3)oc2c1 | 2 (≈ 5.2 µM) | 4 (≈ 10.4 µM) | 32 (≈ 83.2 µM) | 
c1ccc(CNCCNc2nc3ccccc3o2)cc1 | > 64 | > 64 | > 64 | 
Clc1ccc(CNCCNc2nc3ccccc3s2)c(Cl)c1 | 2 (≈ 5.68 µM) | 8 (≈ 22.7 µM) | 32 (≈ 90.8 µM) | 
Clc1ccc(CNCCNc2nc3ccccc3o2)c(Cl)c1 | 8 (≈ 23.8 µM) | 8 (≈ 23.8 µM) | > 64 | 
